Only a selection was taken, and hits are over-represented in it overall.
INS promoter act = TRM-6 insulin promoter activation; AID 1296; TRM-6 cells, insulin promoter eGFP reporter, imaging; plate-scaled: unstimulated 0, stimulated control 100; 0.81% of 130,000 active; activation, % at 2 µM;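 active = activation at 2 µM above a set limit, confirmed on inspection of the cell images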;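 note: share of cells whose green reporter signal exceeds an intensity cutoff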
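System: human fetal islet-derived TRM-6 cells with tamoxifen-inducible insulin promoter–eGFP reporter; input: seeding density of 1,000 cells per well; buffer or medium: Low-glucose (5.5 mM) medium with tamoxifen; incubation: compound exposure 48 h, 37 °C; measured by: high-content imaging of fixed cells with Hoechst nuclear stain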
Numbers stand for hits; n = inactive; [ ] = another dose, or the depositor's remark.

SMILES | INS promoter act
COc1ccc(C2C(C#N)=C(N)Oc3cc(C)[nH]c(=O)c32)c(OC)c1OC (centres undefined) | n
Cc1c(NC(N)=O)c(=O)n(-c2ccccc2)n1C | 248
CCOC(=O)c1ccc(NC(=O)CSc2nc3cccnc3n2C)cc1 | n
CCOC(=O)CCN(Cc1sccc1C)S(=O)(=O)c1ccc(F)cc1 | 77
COc1ccc(CCNC(=O)CC2SC(=NCCc3ccccc3)NC2=O)cc1OC (centres undefined) | n
Cc1ccccc1CN1CCc2c(OCC(=O)N3CCCc4ccccc43)cccc2C1=O | 128.0
Cc1nc(N(C)C)ncc1C(=O)O | n
CCN(CC)c1ccc(/C=C/C(=O)C2C(=O)C=C(C)OC2=O)cc1 (centres undefined) | 809[fluoresces]
CSc1nsc(SCC(=O)N2CCCCC2)n1 | n
CCOC(=O)c1c(C)n2c3c(cc(C)cc13)CCC2 | n
CC1CCCCN1C(=O)c1ccc(NC(=O)c2ccccc2Cl)cc1 (centres undefined) | n
CCc1noc(C)c1C(=O)Nc1nc(-c2ccc(Cl)cc2Cl)c(C)s1 | n
O=C(CCN1C(=O)c2ccccc2C1=O)Nc1sc2c(c1C(=O)NCC1CCCO1)CCC2 (centres undefined) | n
COc1ccc(C(NC(=O)C(C)(C)C)NC(=O)C(C)(C)C)cc1 | 95
Cc1cc(C)n(-c2nc3ccccc3nc2N2CCN(C(=O)c3ccc(Cl)cc3)CC2)n1 | n
COc1ccc(C(C)NC(=O)c2ccccc2)cc1 (centres undefined) | n
COc1ccc(OCC(=O)Nc2ccccc2O)cc1 | n
CC(C)NC(=O)COC(=O)c1cc(Br)ccc1Cl | n
O=C(O)c1ccccc1-c1nc(-c2ccccc2)c(-c2ccccc2)[nH]1 | 289.5
Cc1ccc(C2C(C#N)=C(N)SC(N)=C2C#N)c(C)c1 | n
O=C(c1ccc(Cl)cc1)c1c[nH]c(C(=O)NNc2cccc(Cl)n2)c1 | 431
COC(=O)Nc1ccccc1C(=O)N1CCC(O)(c2ccc(Cl)cc2)CC1 | n
COc1ccc(-c2nc(O)c3cnccn23)cc1 | n
O=C(c1cc(Sc2cccc(Cl)c2)nc2ccccc12)N1CCN(c2ccccn2)CC1 | n
Cc1cc(SCC(=O)N(C)C2CCS(=O)(=O)C2)nc2c(C)cccc12 (centres undefined) | n
SMILES | INS promoter act
CC(=O)c1cn(CC(=O)NCc2ccc3c(c2)OCO3)c2ccccc12 | n
CCOc1cccc(C(=O)N2CCCCC2c2cccnc2)c1 (centres undefined) | 163.6
CN1C(=O)/C(=C/c2ccccc2OCc2ccccc2F)NC1=S | n
O=C(CSc1ncn[nH]1)Nc1c(F)cc(F)cc1Br | n
COc1ccc(C(=O)NNC2=CC(=O)CC(C)(C)C2)cc1OC | n
CCN1CCc2c(OCC(=O)Nc3cccc(C)c3)cccc2C1=O | n
CC(=O)NC(Cc1ccc(C)cc1)C(=O)NC1CCN(c2ncccc2[N+](=O)[O-])CC1 (centres undefined) | n
COc1ccccc1NC(=O)C1=C(C)NC2=C(C(=O)CC(c3ccc(OC)c(OC)c3)C2)C1c1coc2ccccc2c1=O (centres undefined) | n
Cc1c(C(=O)c2ccc([N+](=O)[O-])cc2)c(=O)n(C)c(=O)n1C | n
CCc1nnc(NC(=O)[C@@H](NC(=O)c2cccc(S(=O)(=O)N(CC)CC)c2)C(C)C)s1 | n
COc1ccc(NC(=O)CSc2nc(C)cc(C(F)(F)F)n2)cc1 | n
CCN(CC)C(=O)c1ccc(S(=O)(=O)NCc2cccnc2)cc1 | n
O=S(=O)(NCc1ccco1)N1CCOCC1 | 494
Cc1cccc2nc(-c3ccccc3)nc(N3CCC(O)(c4ccc(Cl)cc4)CC3)c12 | 454
COc1ccc(NC(=O)COC(=O)CCCN2C(=O)c3ccccc3C2=O)cc1Cl | n
O=C(Nc1nccs1)c1cccc(S(=O)(=O)N2CCCCC2)c1 | n
CCC(C)c1ccccc1OCCn1ccnc1 (centres undefined) | n
Cc1nn(-c2ccccc2)c(C)c1NC(=O)COc1ccc(F)cc1Cl | n
CCCCN1C(=O)/C(=C/C=C2/CC(C)(C)CN2C)SC1=S | 270.4
Cc1ccc2cc(CCNC(=O)Cc3cccs3)c(=O)[nH]c2c1 | n
Cc1ccccc1CS(=O)(=O)c1nnc([C@H](Cc2ccccc2)NC(=O)OC(C)(C)C)o1 | n
C=CCC(C=C)[N+]1(CC(=O)OC)CCCCC1 (centres undefined) | n
Cc1ccc(N=Nc2ccc(O)c3ncccc23)cc1C | 278.6
O=C(NC1CCS(=O)(=O)C1)c1cccnc1 (centres undefined) | n
C=CCN(C)NC(=S)Nc1ccccc1 | n
SMILES | INS promoter act
CCn1c(SCC(=O)NC2CCCc3ccccc32)nnc1-c1ccncc1 (centres undefined) | n
COc1ccc2nc(NC(=O)Nc3ccccc3)sc2c1 | n
Oc1ccc(N2CCN(C(=S)NCCc3ccccc3)CC2)cc1 | n
CC(C)[C@H](NC(=O)c1ccccc1)C(=O)OCC(=O)NCc1ccc(F)cc1 | n
CCOc1cc(S(=O)(=O)n2nc(C)cc2C)ccc1F | n
CC(C)COc1cccc(C(=O)NC(=S)Nc2cccc(NC(=O)c3ccccc3Cl)c2)c1 | n
CC(CCc1ccccc1)NC(=O)C1CCN(S(=O)(=O)N2CCOCC2)CC1 (centres undefined) | n
Cc1ccc(S(=O)(=O)N2CCCC2C(=O)OCc2ccco2)cc1 (centres undefined) | 579
N#CCC(=O)NCCCOC(=O)Nc1ccc(Cl)c(Cl)c1 | n
O=C(CNC(=O)C1COc2ccccc2O1)N/N=C/c1ccc(O)cc1O (centres undefined) | n
CC(=O)c1c(C)[nH]c(C(=O)NCc2cccc(Cl)c2)c1C | n
CCCOc1ccc(C(=O)N2CCCC2)cc1OC | n
Cn1ncc2c(NNC(=O)c3ccccc3Cl)ncnc21 | n
CC(=O)c1ccc(N2CCN(C(=S)Nc3cccc(F)c3)CC2)cc1 | 138
O=C(CCCCCN1C(=O)c2ccccc2C1=O)Nc1ccc(F)cc1 | n
O=C(COc1cccc2ccccc12)NCc1cccnc1 | n
Cn1cc(C(=O)Nc2ccc(F)c(F)c2)cn1 | n
CCCCN1C(=O)/C(=C/C=C2\SCCN2C)SC1=S | 408
CCS(=O)(=O)c1ccc(O)c(NC(=O)c2cc(OC)c(OC)c(OC)c2)c1 | n
N#Cc1ccccc1NC(=O)C1CC(=O)N(c2ccc3c4c(cccc24)CC3)C1 (centres undefined) | n
CNC(=O)C1=C(C)NC(=S)NC1c1cc2c(cc1OC)CCCC2 (centres undefined) | n
COC(=O)CCSCC(=O)N1N=C(c2ccc(Br)cc2)CC1c1cccc(OC)c1OC (centres undefined) | 386.7
Cc1csc(NC(=O)c2cc3c(C)nn(Cc4ccccc4Cl)c3s2)n1 | n
CCCCn1ccnc1C(=O)c1ccc(S(=O)(=O)N(CCOC)CCOC)cc1 | n
N#C/C(=C/c1ccc(N2CCCCCC2)o1)c1cccc(F)c1 | n
O=C(O)CC12CC3CC(C1)CC(n1ncc(NCc4ccc5c(c4)OCO5)c(Cl)c1=O)(C3)C2 | n
COC(=O)c1cc(C(=O)c2ccc(C(C)(C)C)cc2)c[nH]1 | n
CCCCN(C(=O)Nc1ccc(OCC)cc1)C1CCN(C(C)=O)CC1 | n
CCCCN1C(=O)C(O)(CC(=O)c2ccccc2OC)c2ccccc21 (centres undefined) | n

Source: PubChem BioAssay
